Measured values published in ChEMBL document CHEMBL1143407, “In vivo efficacy and pharmacokinetics of voriconazole in an animal model of dermatophytosis” (Antimicrob Agents Chemother, 2007).
Converted amounts (≈) assume the structure as drawn.

How the values were obtained:
[1] = Cmax in guinea pig skin at 20 mg/kg/day, po after 3 hrs; type: ADME, organism-based, Cavia porcellus, Zone of skin; design: dose 20 mg/kg/day, route oral
Outline: (§1)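 Day 14: three infected guinea pigs received the twelfth 20 mg/kg oral gavage dose. Whole blood was drawn from the eye vein hourly from 1 h. 3-mm full-thickness punch biopsies were taken hourly from the lesion margin over 3 h. Blood was precipitated with acetonitrile. Biopsies were extracted 6 h in acetonitrile-ammonium phosphate with freeze-thaw cycles. Total drug was measured by isocratic RP-18 HPLC (LLOQ 0.2 μg/ml).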

[2] = Cmax in guinea pig interstitial fluid at 20 mg/kg/day, po after 3 hrs; type: ADME, organism-based, Cavia porcellus; design: dose 20 mg/kg/day, route oral
Outline: (§2)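 Day 14: the first three treated guinea pigs, infected and dosed as above, were studied under anesthesia. Dermal microdialysis catheters were placed in normal and inoculated skin and perfused with isotonic NaCl at 1 μl/min. Probes were calibrated beforehand by retrodialysis (5 and 10 μg/ml). Dialysates were collected every 30 min for 3 h after the twelfth 20 mg/kg oral dose. Unbound level = 100 × C_dialysate/RR, by isocratic RP-18 HPLC.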

Microsporum canis [3] = test: Antifungal activity against Microsporum canis infected in guinea pig dermatophytosis model assessed as colony count per specimen at 20 mg/kg/day, po after 3 days; type: functional
Outline: (§3)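 Female guinea pigs (418 to 482 g) were inoculated on shaved skin with M. canis clinical-isolate microconidia at about 8 × 10⁵ conidia/ml. Oral solution was given by gavage at 20 mg/kg/day on days 3 to 14; controls were untreated (n = 8 per group). Skin scrapings were cultured on SAB with cycloheximide/chloramphenicol for 28 days and CFU per specimen counted. Groups were compared by Wilcoxon two-sample test.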

Paraphyton cookei = test: Antimicrobial activity against Microsporum cookei; type: functional
[4] = Cmin in guinea pig skin biopsy specimen at 20 mg/kg/day, po after 3 hrs; type: ADME, organism-based, Cavia porcellus, Zone of skin; design: route oral; conditions: read-out: Cmin; outline: as §1
[5] = Drug level in guinea pig skin biopsy specimen at 20 mg/kg/day, po after 3 hrs; type: ADME, organism-based, Cavia porcellus, Zone of skin; design: route oral; conditions: read-out: Drug uptake; outline: as §1
Nannizzia gypsea = test: Antimicrobial activity against Microsporum gypseum; type: functional
Microsporum canis [6] = test: Antifungal activity against Microsporum canis infected in guinea pig dermatophytosis model assessed as colony count per specimen at 20 mg/kg/day, po administered 12 days measured after 17 days; type: functional; outline: as §3
[7] = Drug level in guinea pig interstitial fluid at 20 mg/kg/day, po after 3 hrs; type: ADME, organism-based, Cavia porcellus; design: route oral; conditions: read-out: Drug uptake; outline: as §2
Nannizzia nana = test: Antimicrobial activity against Microsporum nanum; type: functional
Microsporum audouinii = test: Antimicrobial activity against Microsporum audouinii; type: functional
Microsporum distortum = test: Antimicrobial activity against Microsporum distortum; type: functional
[8] = Drug level in guinea pig whole blood at 20 mg/kg/day, po after 3 hrs; type: ADME, organism-based, Cavia porcellus; design: route oral; conditions: read-out: Drug uptake; outline: as §1
Microsporum canis [9] = test: Antifungal activity against Microsporum canis infected in guinea pig dermatophytosis model assessed as colony count per specimen at 20 mg/kg/day, po administered 12 days measured after 14 days; type: functional; outline: as §3
[10] = Cmin in guinea pig whole blood at 20 mg/kg/day, po after 3 hrs; type: ADME, organism-based, Cavia porcellus; design: route oral; conditions: read-out: Cmin; outline: as §1
Microsporum canis [11] = test: Antifungal activity against Microsporum canis infected in guinea pig dermatophytosis model assessed as colony count per specimen at 20 mg/kg/day, po after 7 days; type: functional; outline: as §3
[12] = Cmax in guinea pig skin biopsy specimen at 20 mg/kg/day, po after 3 hrs; type: ADME, organism-based, Cavia porcellus, Zone of skin; design: dose 20 mg/kg/day, route oral; outline: as §1
[13] = Cmax in guinea pig whole blood at 20 mg/kg/day, po after 3 hrs; type: ADME, organism-based, Cavia porcellus; design: dose 20 mg/kg/day, route oral; outline: as §1
Microsporum canis [14] = test: Antimicrobial activity against Microsporum canis; type: functional
Outline: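 MIC was determined by CLSI M38-A broth dilution, modified to use 10⁵ CFU/ml inoculum and 10 days incubation at 25°C. The organism was a clinical M. canis isolate, tested in triplicate.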

## C[C@@H](c1ncncc1F)[C@](O)(Cn1cncn1)c1ccc(F)cc1F [VORICONAZOLE]
[1]
  Cmax: 28100 ng/g
[2]
  Cmax: 2000 ng/mL
Microsporum canis [3]
  Activity: 6.4
Paraphyton cookei
  MIC: 0.01 µg/mL (≈ 0.0286 µM)
[4]
  concentration at 3 h: 9100 ng/g
[5]
  concentration at 3 h: 18300 ng/g
Nannizzia gypsea
  MIC: 0.01 µg/mL (≈ 0.0286 µM)
Microsporum canis [6]
  Activity: 0.2
[7]
  concentration at 3 h: 1400 ng/mL
Nannizzia nana
  MIC: 0.01 µg/mL (≈ 0.0286 µM)
Microsporum audouinii
  MIC: 0.01 µg/mL (≈ 0.0286 µM)
Microsporum distortum
  MIC: 0.01 µg/mL (≈ 0.0286 µM)
[8]
  concentration at 3 h: 6300 ng/mL
Microsporum canis [9]
  Activity: 0.3
[10]
  concentration at 3 h: 4000 ng/mL
Microsporum canis [11]
  Activity: 4.1
[12]
  Cmax: 35900 ng/g
[13]
  Cmax: 7700 ng/mL
Microsporum canis [14]
  MIC: 0.25 µg/mL (≈ 0.716 µM)
